The source of these data is ChEMBL document CHEMBL4316657, “Sesquiterpenes from an Endophytic Aspergillus flavus” (J Nat Prod, 2019).

The structures appear in SMILES notation.

For orientation: IC50 means the concentration needed to halve the response being measured.

Experiment [1] relates to HepG2. The experiment can be described thus: Hepatoprotective activity against APAP-induced toxicity in human HepG2 cells assessed as cell survival rate at 10 uM after 48 hrs by MTT assay relative to control. Type of experiment: functional. The note with it: HepG2, 48 h, read-out: Survival. A digest of the protocol: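 HepG2 cells were co-treated with compound (10 μM final) and acetaminophen (10 mM final per methods; results text cites 8 mM) for 48 h. Bicyclol served as positive control and DMSO as negative control. MTT (0.5 mg/mL) was added for 4 h at 37 °C, formazan dissolved in DMSO, and A570 read. Survival = mean OD treated / mean OD solvent control.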

Another experiment relates to BGC-823. Briefly: Cytotoxicity against human BGC823 cells measured after 72 hrs by MTT assay. To be noted: BGC-823, 72 h. For orientation: Tetrazolium dyes change colour on reduction, which living cells bring about.
In a further experiment the test system is A549. The experiment can be described thus: Cytotoxicity against human A549 cells measured after 72 hrs by MTT assay. To be noted: A549, 72 h.
Another experiment deals with HCT-116. The experiment can be described thus: Cytotoxicity against human HCT116 cells measured after 72 hrs by MTT assay. The note with it: HCT-116, 72 h.
In another experiment the test system is MCF7. The experiment can be described thus: Cytotoxicity against human MCF7 cells measured after 72 hrs by MTT assay. To be noted: MCF7, 72 h.
For experiment [2], the system named is HepG2. The experiment can be described thus: Cytotoxicity against human HepG2 cells measured after 72 hrs by MTT assay. The note with it: HepG2, 72 h.

Consider `CC(C)[C@H]1CC[C@@H](CO)c2c(O)cc(C(=O)O)cc21`, for which the viability at 10 µM in the experiment on HepG2 [1] is 33.2 to 41.6%.
For `CC(C)[C@H]1CC[C@H](CO)c2c(O)cc(C(=O)O)cc21`, in the experiment on HepG2 [1], the viability at 10 µM lay in the range of 33.2 to 41.6%.
For the compound `C=C(CC[C@@H](C)[C@H]1CC[C@H]2C3=CC(=O)[C@H]4[C@H](O)[C@@H](O)CC[C@]4(C)[C@H]3CC[C@]12C)C(C)COC` (stereo partly drawn), the half-maximal inhibitory concentration (IC50) was over 10000 nM in the experiment with BGC-823; over 10000 nM in the experiment with A549; over 10000 nM in the experiment on HCT-116; 2600 nM with MCF7; over 10000 nM with HepG2 [2]. In the experiment on HepG2 [1], the viability at 10 µM lay in the range of 33.2 to 41.6%.
As for `CC(=O)OC/C(=C\[C@@H]1[C@@H](C(C)C)CC[C@@]2(O)COC(=O)[C@@H]12)C(=O)O`, the viability at 10 µM in the experiment on HepG2 [1] lay in the range of 33.2 to 41.6%.
As to `CC(C)[C@H]1CC[C@H](C(=O)O)[C@H]2CCC(C(=O)O)=C[C@@H]21`, the viability at 10 µM with HepG2 [1] lay within 33.2 to 41.6%.
On to `C=C1CC[C@H](C(C)C)[C@@H](/C=C(\CC(=O)O)C(=O)O)[C@@H]1O`, for which the viability at 10 µM in the experiment on HepG2 [1] lay in the range of 33.2 to 41.6%.
On to `C=C(C)[C@@]12O[C@@H]1[C@@]1(C)C(=CC2=O)CC[C@@H](O)[C@@H]1C`, for which the viability at 10 µM with HepG2 [1] was in the range of 33.2 to 41.6%.
Take `COC(=O)c1cc(OC)c2c(c1-c1c(CO)cc(OC)c3c1OCO3)OCO2` [BICYCLOL]: the viability at 10 µM with HepG2 [1] was 31.9%.
Consider `CC(=O)O[C@H]1C(=O)[C@@]2(C)[C@H]([C@H](OC(=O)c3ccccc3)[C@]3(O)C[C@H](OC(=O)[C@H](O)[C@@H](NC(=O)c4ccccc4)c4ccccc4)C(C)=C1C3(C)C)[C@]1(OC(C)=O)CO[C@@H]1C[C@@H]2O` [PACLITAXEL], for which the IC50 stood at 0.4 nM in the experiment on BGC-823; 13.7 nM in the experiment on A549; 1.8 nM in the experiment with HCT-116; 0.2 nM in the experiment on MCF7; 1.9 nM in the experiment with HepG2 [2].
